Activity calls are given as the source filed them. No cut-off for these calls is given here.
Columns and labels:
[1] = biological target: Voltage-dependent L-type calcium channel subunit alpha-1D (Rattus norvegicus, UniProt P27732); assay: Antagonist activity at rat voltage-dependent L-type calcium channel Cav1.3alpha-1D expressed in HEK293 cells by FLIPR assay; assay type: cell-based
How it was run: (§1)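 HEK293 lines stably expressing rat CaV1.3α1D or rabbit CaV1.2α1C, with rat CaVβ3 and rat CaVα2δ-1 cDNAs used in construction. Calcium influx was read by Fluo-8 fluorescence on a FLIPR Tetra. […] The selectivity ratio is CaV1.3 IC50 over CaV1.2 IC50.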

[2] = Selectivity ratio of IC50 for rabbit voltage-dependent L-type calcium channel Cav1.2alpha-1C to IC50 for rat voltage-dependent L-type calcium channel Cav1.3alpha-1D
[3] = biological target: T1, Voltage-dependent L-type calcium channel subunit alpha-1C (Oryctolagus cuniculus, UniProt P15381); assay: Antagonist activity at rabbit voltage-dependent L-type calcium channel Cav1.2alpha-1C expressed in HEK293 cells by FLIPR assay; assay type: cell-based; how it was run: as §1
T1 sequence (P15381 whole entry): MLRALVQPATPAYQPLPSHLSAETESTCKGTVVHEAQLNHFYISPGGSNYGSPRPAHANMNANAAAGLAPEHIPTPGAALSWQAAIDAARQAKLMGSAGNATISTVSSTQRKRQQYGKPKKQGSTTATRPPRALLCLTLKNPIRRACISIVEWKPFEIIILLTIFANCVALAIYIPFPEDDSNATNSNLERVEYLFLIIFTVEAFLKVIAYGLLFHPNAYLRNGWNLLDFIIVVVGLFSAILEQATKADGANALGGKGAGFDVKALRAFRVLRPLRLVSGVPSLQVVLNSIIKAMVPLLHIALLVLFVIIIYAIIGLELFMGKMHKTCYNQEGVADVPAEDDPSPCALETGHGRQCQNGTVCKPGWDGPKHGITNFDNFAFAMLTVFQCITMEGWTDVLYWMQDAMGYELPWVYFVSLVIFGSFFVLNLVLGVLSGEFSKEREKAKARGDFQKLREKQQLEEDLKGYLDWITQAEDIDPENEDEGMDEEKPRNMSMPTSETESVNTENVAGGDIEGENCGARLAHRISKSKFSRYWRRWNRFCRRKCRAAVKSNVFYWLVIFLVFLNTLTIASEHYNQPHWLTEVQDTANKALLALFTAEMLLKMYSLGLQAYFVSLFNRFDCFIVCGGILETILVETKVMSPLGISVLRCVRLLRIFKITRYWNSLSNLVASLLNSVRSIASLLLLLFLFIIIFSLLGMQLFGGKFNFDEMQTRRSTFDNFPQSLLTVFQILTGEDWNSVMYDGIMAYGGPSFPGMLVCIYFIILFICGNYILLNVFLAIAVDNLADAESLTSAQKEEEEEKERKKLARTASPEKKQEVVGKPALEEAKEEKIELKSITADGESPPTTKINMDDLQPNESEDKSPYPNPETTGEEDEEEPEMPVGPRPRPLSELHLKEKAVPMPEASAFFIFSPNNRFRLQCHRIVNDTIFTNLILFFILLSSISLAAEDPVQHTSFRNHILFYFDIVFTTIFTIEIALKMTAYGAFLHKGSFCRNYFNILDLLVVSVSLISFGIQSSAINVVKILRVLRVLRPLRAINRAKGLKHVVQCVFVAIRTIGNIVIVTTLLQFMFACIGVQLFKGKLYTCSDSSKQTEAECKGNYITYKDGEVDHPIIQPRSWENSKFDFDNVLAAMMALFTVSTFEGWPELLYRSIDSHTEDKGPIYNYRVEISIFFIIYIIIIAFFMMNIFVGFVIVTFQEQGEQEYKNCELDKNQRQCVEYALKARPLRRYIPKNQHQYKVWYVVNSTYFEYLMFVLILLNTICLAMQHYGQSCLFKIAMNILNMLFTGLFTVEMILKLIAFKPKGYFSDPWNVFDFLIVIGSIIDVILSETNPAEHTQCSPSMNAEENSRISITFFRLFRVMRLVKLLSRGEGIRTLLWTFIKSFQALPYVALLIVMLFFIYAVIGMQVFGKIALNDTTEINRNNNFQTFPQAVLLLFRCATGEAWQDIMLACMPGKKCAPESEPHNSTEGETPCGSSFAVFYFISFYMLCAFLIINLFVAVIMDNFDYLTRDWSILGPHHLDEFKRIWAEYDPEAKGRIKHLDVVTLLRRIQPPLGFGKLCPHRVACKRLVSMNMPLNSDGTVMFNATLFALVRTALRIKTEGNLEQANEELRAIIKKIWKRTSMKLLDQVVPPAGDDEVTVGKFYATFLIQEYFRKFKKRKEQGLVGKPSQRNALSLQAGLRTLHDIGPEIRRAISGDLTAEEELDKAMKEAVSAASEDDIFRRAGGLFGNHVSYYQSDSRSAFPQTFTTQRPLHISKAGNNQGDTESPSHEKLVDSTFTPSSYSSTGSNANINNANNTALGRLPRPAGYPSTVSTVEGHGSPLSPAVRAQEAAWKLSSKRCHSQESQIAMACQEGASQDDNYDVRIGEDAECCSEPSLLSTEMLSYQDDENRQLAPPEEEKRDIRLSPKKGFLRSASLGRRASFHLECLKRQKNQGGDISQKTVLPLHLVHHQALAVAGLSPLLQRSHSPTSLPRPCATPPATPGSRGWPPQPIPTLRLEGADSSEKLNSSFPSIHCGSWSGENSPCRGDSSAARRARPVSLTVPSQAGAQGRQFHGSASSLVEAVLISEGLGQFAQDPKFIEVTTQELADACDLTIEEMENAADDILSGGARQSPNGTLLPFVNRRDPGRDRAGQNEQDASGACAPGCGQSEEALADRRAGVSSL

[4] = Selectivity ratio of inhibition for rat voltage-dependent L-type calcium channel Cav1.3alpha-1D to inhibition for rabbit voltage-dependent L-type calcium channel Cav1.2alpha-1C at 0.3 uM
[5] = Selectivity ratio of IC50 for rat voltage-dependent L-type calcium channel Cav1.3alpha-1D to IC50 for rabbit voltage-dependent L-type calcium channel Cav1.2alpha-1C
How it was run: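 HEK293 lines stably expressing rat CaV1.3α1D or rabbit CaV1.2α1C, with rat CaVβ3 and rat CaVα2δ-1 cDNAs used in construction. Calcium influx was read by Fluo-8 fluorescence on a FLIPR Tetra. The selectivity ratio is CaV1.3 IC50 over CaV1.2 IC50.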

[6] = biological target: T1, Voltage-dependent L-type calcium channel subunit alpha-1C; assay: Antagonist activity at rabbit voltage-dependent L-type calcium channel Cav1.2alpha-1C expressed in HEK293 cells assessed as inhibition of peak barium current at 1 to 10 uM by whole-cell patch-clamp electrophysiology technique; assay type: cell-based
How it was run: (§2)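 Stably transfected HEK293 cells were held on poly-D-lysine coverslips for 24–48 h at 37 °C, then whole-cell voltage-clamped. External solution (mM): 140 NaCl, 1 MgCl2, 10 BaCl2, 10 HEPES, 10 dextrose, 10 sucrose, 20 CsCl, pH 7.4. Ba2+ currents were evoked by a 100 ms step from −80 to 0 mV. Compound was perfused at 1 or 10 µM from a DMSO stock. Percent inhibition of peak current or of end current (last 50 ms) was taken, n = 5, as the median.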

[7] = biological target: T1, Voltage-dependent L-type calcium channel subunit alpha-1C; assay: Antagonist activity at rabbit voltage-dependent L-type calcium channel Cav1.2alpha-1C expressed in HEK293 cells assessed as inhibition of end barium current at 1 to 10 uM by whole-cell patch-clamp electrophysiology technique; assay type: cell-based; how it was run: as §2
[8] = biological target: Voltage-dependent L-type calcium channel subunit alpha-1D (Rattus norvegicus) (UniProt P27732); assay: Antagonist activity at rat voltage-dependent L-type calcium channel Cav1.3alpha-1D expressed in HEK293 cells assessed as inhibition of peak barium current at 1 to 10 uM by whole-cell patch-clamp electrophysiology technique; assay type: cell-based; how it was run: as §2
Chain of Voltage-dependent L-type calcium channel subunit alpha-1D (Rattus norvegicus) (P27732 whole entry): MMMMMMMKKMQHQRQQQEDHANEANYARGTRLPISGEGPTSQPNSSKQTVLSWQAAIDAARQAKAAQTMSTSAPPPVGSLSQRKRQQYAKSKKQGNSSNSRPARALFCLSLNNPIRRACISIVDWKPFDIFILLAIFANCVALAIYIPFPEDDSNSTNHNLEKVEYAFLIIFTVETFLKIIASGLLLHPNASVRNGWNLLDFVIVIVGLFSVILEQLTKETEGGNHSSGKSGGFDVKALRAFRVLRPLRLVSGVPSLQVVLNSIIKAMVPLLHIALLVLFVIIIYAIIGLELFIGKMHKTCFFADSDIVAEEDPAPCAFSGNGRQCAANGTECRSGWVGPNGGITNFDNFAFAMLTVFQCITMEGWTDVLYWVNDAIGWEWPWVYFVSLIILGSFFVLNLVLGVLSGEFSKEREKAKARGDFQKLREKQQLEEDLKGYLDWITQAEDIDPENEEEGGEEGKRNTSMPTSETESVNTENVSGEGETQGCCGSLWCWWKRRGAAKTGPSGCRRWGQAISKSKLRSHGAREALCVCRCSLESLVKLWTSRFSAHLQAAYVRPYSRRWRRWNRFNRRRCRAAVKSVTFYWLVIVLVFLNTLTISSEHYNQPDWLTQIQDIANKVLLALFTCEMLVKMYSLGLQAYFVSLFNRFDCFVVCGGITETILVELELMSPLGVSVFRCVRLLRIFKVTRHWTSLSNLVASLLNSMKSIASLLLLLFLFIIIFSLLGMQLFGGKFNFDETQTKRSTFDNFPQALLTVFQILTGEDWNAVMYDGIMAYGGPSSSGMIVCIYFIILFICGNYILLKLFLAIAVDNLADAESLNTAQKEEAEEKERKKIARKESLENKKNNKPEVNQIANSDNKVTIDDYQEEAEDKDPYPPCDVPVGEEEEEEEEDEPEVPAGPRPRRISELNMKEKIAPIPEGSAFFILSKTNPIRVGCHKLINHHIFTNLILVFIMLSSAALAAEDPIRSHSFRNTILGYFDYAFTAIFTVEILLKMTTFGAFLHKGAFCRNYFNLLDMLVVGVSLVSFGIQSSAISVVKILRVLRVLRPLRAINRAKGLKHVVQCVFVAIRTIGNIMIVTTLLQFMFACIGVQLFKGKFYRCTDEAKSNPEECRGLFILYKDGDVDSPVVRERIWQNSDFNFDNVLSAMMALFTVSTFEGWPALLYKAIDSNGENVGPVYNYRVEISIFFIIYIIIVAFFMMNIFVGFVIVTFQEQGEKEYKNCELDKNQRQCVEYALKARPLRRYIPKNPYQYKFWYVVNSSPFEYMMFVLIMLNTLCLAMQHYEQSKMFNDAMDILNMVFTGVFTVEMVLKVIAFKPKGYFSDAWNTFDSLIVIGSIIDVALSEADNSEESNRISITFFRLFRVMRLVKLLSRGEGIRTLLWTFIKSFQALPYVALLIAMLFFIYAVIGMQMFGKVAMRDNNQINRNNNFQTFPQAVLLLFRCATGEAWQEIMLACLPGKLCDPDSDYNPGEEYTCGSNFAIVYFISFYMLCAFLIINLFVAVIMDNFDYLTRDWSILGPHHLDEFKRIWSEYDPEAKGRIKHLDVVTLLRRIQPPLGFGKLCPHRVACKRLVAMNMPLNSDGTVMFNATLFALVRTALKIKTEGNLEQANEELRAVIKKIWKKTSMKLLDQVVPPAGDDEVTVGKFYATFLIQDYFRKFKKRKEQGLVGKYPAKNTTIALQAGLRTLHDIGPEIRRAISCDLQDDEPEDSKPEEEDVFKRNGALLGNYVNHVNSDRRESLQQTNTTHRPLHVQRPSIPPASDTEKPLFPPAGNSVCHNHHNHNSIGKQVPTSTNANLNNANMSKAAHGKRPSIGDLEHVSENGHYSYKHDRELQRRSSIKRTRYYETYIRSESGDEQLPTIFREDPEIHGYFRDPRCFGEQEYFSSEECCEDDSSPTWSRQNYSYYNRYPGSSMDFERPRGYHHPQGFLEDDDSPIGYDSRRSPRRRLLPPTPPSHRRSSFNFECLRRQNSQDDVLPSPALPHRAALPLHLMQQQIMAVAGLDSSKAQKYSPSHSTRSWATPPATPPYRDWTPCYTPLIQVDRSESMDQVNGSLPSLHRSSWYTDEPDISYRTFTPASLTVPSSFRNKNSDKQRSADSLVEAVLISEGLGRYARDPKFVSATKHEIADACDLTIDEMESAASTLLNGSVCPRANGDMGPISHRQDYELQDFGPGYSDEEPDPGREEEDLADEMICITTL

[9] = biological target: Voltage-dependent L-type calcium channel subunit alpha-1D (Rattus norvegicus) (UniProt P27732); assay: Antagonist activity at rat voltage-dependent L-type calcium channel Cav1.3alpha-1D expressed in HEK293 cells assessed as inhibition of end barium current at 1 to 10 uM by whole-cell patch-clamp electrophysiology technique; assay type: cell-based; how it was run: as §2

Chain of Voltage-dependent L-type calcium channel subunit alpha-1D (P27732 whole entry): as above

Compound | IC50 [1] [µM] | Ratio IC50 [2] | IC50 [3] [µM] | also measured
COC(=O)C1=C(C)N=C(SC)NC1c1cccc([N+](=O)[O-])c1 (configuration not stated) | 10.6 | 0.3 | 3.29 | –
COC(=O)N1C(SC)=NC(C)=C(C(=O)OC(C)C)C1c1cccc([N+](=O)[O-])c1 (configuration not stated) | 10.7 | 0.4 | 5.54 | –
CNC1=NC(C)=C(C(=O)OC)C(c2cccc([N+](=O)[O-])c2)N1C(=O)OC(C)C (configuration not stated) | 4.22 | 0.4 | 1.81 | –
CSC1=NC(c2cccc([N+](=O)[O-])c2)C(C(=O)OC(C)C)=C(C)N1 (configuration not stated) | 1.86 | 0.2 | 0.42 | –
COC(=O)N1C(=S)NC(C)=C(C(=O)OC(C)C)[C@H]1c1cccc([N+](=O)[O-])c1 | 0.56 | 0.9 | 0.5 | –
CCOC(=O)C1=C(N)OC(C)=C(C(=O)OC)C1c1cccc([N+](=O)[O-])c1 (configuration not stated) | 2.72 | 0.2 | 0.58 | –
CCOC(=O)C1=C(NC(=O)C(C)C)OC(C)=C(C(=O)OC)C1c1cccc([N+](=O)[O-])c1 (configuration not stated) | 9.95 | 0.4 | 4.23 | –
COC(=O)C1=C(C)NC(=O)N(C(=O)OC(C)C)C1c1cccc([N+](=O)[O-])c1 (configuration not stated) | 4.6 | 0.6 | 2.48 | –
CC1=C(C(=O)OC(C)C)[C@H](c2cccc([N+](=O)[O-])c2)N(C(=O)OC(C)C)C(=O)N1 | 1.96 | 1.6 | 3.07 | –
CC(C)OC(=O)C1=C(C(C)C)NC(=O)N(C(=O)OC(C)C)C1c1cccc([N+](=O)[O-])c1 (configuration not stated) | 4.31 | 0.5 | 1.93 | –
COC(=O)C1=C(C(C)C)NC(=O)N(C(=O)C(C)C)C1c1cccc([N+](=O)[O-])c1 (configuration not stated) | > 100 | – | 56.6 | –
COC(=O)N1C(=O)N(C(=O)OC)C(c2cccc([N+](=O)[O-])c2)C(C(=O)OC(C)C)=C1C (configuration not stated) | 5.88 | 1.1 | 6.13 | –
CCOC(=O)N1C(=O)NC(C(C)C)=C(C(=O)OC)C1c1cccc([N+](=O)[O-])c1 (configuration not stated) | 24.5 | 0.6 | 14.8 | –
CC1=C(C(=O)OC(C)C)C(c2cccc([N+](=O)[O-])c2)C(C(=O)OC(C)C)=C(N)O1 (configuration not stated) | 1.39 | 0.6 | 0.86 | –
CC1=C(C(=O)OC(C)C)C(c2cccc([N+](=O)[O-])c2)NC(=O)N1 (configuration not stated) | 46.6 | – | 58.1 | –
COC(=O)C1=C(C(C)C)NC(=O)N(C(=O)OC(C)C)C1c1cccc([N+](=O)[O-])c1 (configuration not stated) | 10.1 | 1 | 10.4 | –
COC(=O)C1=C(C)NC(=S)N(C(=O)OC(C)C)C1c1cccc([N+](=O)[O-])c1 (configuration not stated) | 0.88 | 0.2 | 0.17 | –
COC(=O)N1C(=O)NC(C)=C(C(=O)OC(C)C)C1c1cccc([N+](=O)[O-])c1 (racemic) | 2.96 | 0.9 | 2.48 | –
COC(=O)C1=C(C(C)C)NC(=O)NC1c1cccc([N+](=O)[O-])c1 (configuration not stated) | > 100 | – | > 100 | –

Compound | IC50 [1] [µM] | Ratio IC50 [2] | IC50 [3] [µM] | also measured
CC1=C(C(=O)OC(C)C)C(c2cccc([N+](=O)[O-])c2)N(C(=O)C(C)C)C(=O)N1 (configuration not stated) | 0.99 | 0.5 | 0.5 | –
COC(=O)C1=C(C)NC(C)=C(C(=O)OC(C)C)C1c1cccc2nonc12 (configuration not stated) [ISRADIPINE] | 0.221 | 0.5 | 0.107 | Selectivity ratio [4]: 0.69
COC(=O)N1C(=O)NC(C)=C(C(=O)OC(C)C)[C@@H]1c1cccc([N+](=O)[O-])c1 | 35.1 | 0.6 | 21.7 | –
COC(=O)N1C(=S)NC(C)=C(C(=O)OC(C)C)[C@@H]1c1cccc([N+](=O)[O-])c1 | 12.8 | 0.8 | 9.87 | –
COC(=O)C1=C(C)NC(=O)NC1c1cccc([N+](=O)[O-])c1 (configuration not stated) | 18.9 | 0.6 | 11.7 | –
COC(=O)C1=C(C)N=C(SC)N(C(=O)OC(C)C)C1c1cccc([N+](=O)[O-])c1 (configuration not stated) | 5.58 | 3 | 16.1 | –
CC1=C(C(=O)OC(C)C)C(c2cccc([N+](=O)[O-])c2)NC(=S)N1 (configuration not stated) | 15.8 | 0.7 | 10.7 | –
CNC1=NC(C)=C(C(=O)OC(C)C)C(c2cccc([N+](=O)[O-])c2)N1C(=O)OC (configuration not stated) | 3.25 | 0.8 | 2.45 | –
CCOC(=O)N1C(=O)N(C(=O)OCC)C(c2cccc([N+](=O)[O-])c2)C(C(=O)OC)=C1C(C)C (configuration not stated) | 13.9 | – | 13.9 | Ratio IC50 [5]: 1
COC(=O)C1=C(C)NC(=S)NC1c1cccc([N+](=O)[O-])c1 (configuration not stated) | > 100 | – | 55 | –
CCOC(=O)C1=C(NC(C)=O)OC(C)=C(C(=O)OC)C1c1cccc([N+](=O)[O-])c1 (configuration not stated) | 10 | 0.5 | 4.75 | –
COC(=O)C1=C(C)OC(N)=C(C(=O)OC(C)C)C1c1cccc([N+](=O)[O-])c1 (configuration not stated) | 1.82 | 0.2 | 0.41 | –
COC(=O)SC1=NC(C)=C(C(=O)OC(C)C)C(c2cccc([N+](=O)[O-])c2)N1C(=O)OC (configuration not stated) | 1.11 | 0.9 | 1.02 | –
CC1=C(C(=O)OC(C)C)[C@@H](c2cccc([N+](=O)[O-])c2)N(C(=O)OC(C)C)C(=O)N1 | 0.51 | 2.1 | 1.02 | inhibition (INH) [6]: Active; inhibition (INH) [7]: Active; inhibition [8]: Active; inhibition [9]: Active
COC(=O)N1C(=O)NC(C)=C(C(=O)OC(C)C)[C@H]1c1cccc([N+](=O)[O-])c1 | 1.91 | 1.2 | 2.36 | –
CC1=C(C(=O)OC(C)C)C(c2cccc([N+](=O)[O-])c2)N(C(=O)OC(C)C)C(=O)N1 (racemic) | 0.66 | 1 | 0.64 | –
COC(=O)C1=C(C)OC(NC(C)=O)=C(C(=O)OC(C)C)C1c1cccc([N+](=O)[O-])c1 (configuration not stated) | 13.6 | 0.5 | 6.11 | –
COC(=O)N1C(=S)NC(C)=C(C(=O)OC(C)C)C1c1cccc([N+](=O)[O-])c1 (racemic) | 0.55 | 0.6 | 0.35 | –

Source: ChEMBL document CHEMBL2396637, “Antagonism of L-type Ca2+ channels CaV1.3 and CaV1.2 by 1,4-dihydropyrimidines and 4H-pyrans as dihydropyridine mimics” (Bioorg Med Chem, 2013)
